Activity calls are given as the source filed them. The rule behind the calls is not given here.
Tests used:
Mus musculus [1] = assay: Toxicity in iv dosed albino mouse measured after 1 hr; type: organism-based; conditions: in vivo
[2] = target: T1, Neuronal acetylcholine receptor; alpha4/beta2 (Homo sapiens, UniProt P17787+P43681); assay: Agonist activity at human alpha4beta2 nAChR by cell-based rubidium flux assay
Summary of the method: (§1)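 Stably transfected cells expressing rat α3β4 or human α4β2 nAChR were used near confluence. They were preloaded with 86Rb+, washed, stimulated with test agonist, and the medium was separated before lysis. Efflux was taken as medium counts over total counts. Results are the mean ± SEM of 3–4 independent experiments.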

[3] = target: Neuronal acetylcholine receptor subunit alpha-7 (Rattus norvegicus) (UniProt Q05941); assay: Agonist activity at rat alpha7 nAChR expressed in Xenopus oocytes at -60 mV holding potential by electrophysiology method relative to acetylcholine; type: cell-based
Sequence of Neuronal acetylcholine receptor subunit alpha-7 (Rattus norvegicus) (Q05941 whole entry, the tested form may be a part): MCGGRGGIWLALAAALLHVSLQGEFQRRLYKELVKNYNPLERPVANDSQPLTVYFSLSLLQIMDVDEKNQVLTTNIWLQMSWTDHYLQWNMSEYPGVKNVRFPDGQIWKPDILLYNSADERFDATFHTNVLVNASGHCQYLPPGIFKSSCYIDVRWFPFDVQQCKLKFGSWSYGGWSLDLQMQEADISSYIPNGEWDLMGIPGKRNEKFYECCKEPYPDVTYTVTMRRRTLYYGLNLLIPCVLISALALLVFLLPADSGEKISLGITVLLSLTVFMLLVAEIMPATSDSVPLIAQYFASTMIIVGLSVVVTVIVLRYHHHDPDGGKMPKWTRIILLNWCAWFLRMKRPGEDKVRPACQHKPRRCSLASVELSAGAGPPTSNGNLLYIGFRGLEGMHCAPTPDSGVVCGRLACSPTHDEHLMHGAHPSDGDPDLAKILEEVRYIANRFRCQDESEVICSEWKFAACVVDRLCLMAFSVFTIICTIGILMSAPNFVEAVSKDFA
Summary of the method: (§2)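 Defolliculated X. laevis oocytes were injected with about 50 nL of rat subunit mRNA at 1 μg/μL. For α3β2 and α4β2 the subunits were mixed 1:1. Recording was by two-electrode voltage clamp at −60 mV and about 24 °C, with perfusion in HEPES-buffered NaCl/KCl/CaCl2/MgCl2. Agonist was applied for 3–4 s every 4–5 min. Peak currents were normalised to 1 mM ACh (nAChR) or 10 μM mCPBG (5-HT3A) and fitted to the Hill equation.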

[4] = target: T2, Neuronal acetylcholine receptor subunit alpha-7 (Rattus norvegicus, UniProt Q05941); assay: Agonist activity at rat alpha7 nAChR expressed in Xenopus oocytes at -60 mV holding potential by electrophysiology method; type: cell-based; summary of the method: as §2
T2 sequence (Q05941 whole entry): as the sequence (Q05941 whole entry, the tested form may be a part) above

[5] = target: Neuronal acetylcholine receptor; alpha3/beta4 (Rattus norvegicus) (UniProt P04757+P12392); assay: Agonist activity at rat alpha3beta4 nAChR by cell-based rubidium flux assay relative to 100 uM nicotine
Summary of the method: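 Stably transfected cells expressing rat α3β4 or human α4β2 nAChR were used near confluence. They were preloaded with 86Rb+, washed, stimulated with test agonist, and the medium was separated before lysis. Efflux was taken as medium counts over total counts. […] Results are the mean ± SEM of 3–4 independent experiments.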

Mus musculus [6] = assay: Toxicity in Swiss-Webster mouse assessed as tonic-clonic seizures at 50 ug/kg, iv measured within 30 secs; type: organism-based; conditions: in vivo, 0.05 mg/kg, 0.5 min
Summary of the method: (§3)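 Weanling male White Swiss-Webster mice (15–20 g) were fasted for 12 h. Compound in physiological buffered saline was given intravenously via the tail vein. Mice were then returned to their pens for observation of signs.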

[7] = target: T3, Neuronal acetylcholine receptor; alpha3/beta4 (Rattus norvegicus, UniProt P04757+P12392); assay: Displacement of [3H]epibatidine from alpha3beta4 nAChR (unknown origin) expressed in HEK cell membranes after 4 hrs by liquid scintillation counting method
T3 sequence (P04757 whole entry): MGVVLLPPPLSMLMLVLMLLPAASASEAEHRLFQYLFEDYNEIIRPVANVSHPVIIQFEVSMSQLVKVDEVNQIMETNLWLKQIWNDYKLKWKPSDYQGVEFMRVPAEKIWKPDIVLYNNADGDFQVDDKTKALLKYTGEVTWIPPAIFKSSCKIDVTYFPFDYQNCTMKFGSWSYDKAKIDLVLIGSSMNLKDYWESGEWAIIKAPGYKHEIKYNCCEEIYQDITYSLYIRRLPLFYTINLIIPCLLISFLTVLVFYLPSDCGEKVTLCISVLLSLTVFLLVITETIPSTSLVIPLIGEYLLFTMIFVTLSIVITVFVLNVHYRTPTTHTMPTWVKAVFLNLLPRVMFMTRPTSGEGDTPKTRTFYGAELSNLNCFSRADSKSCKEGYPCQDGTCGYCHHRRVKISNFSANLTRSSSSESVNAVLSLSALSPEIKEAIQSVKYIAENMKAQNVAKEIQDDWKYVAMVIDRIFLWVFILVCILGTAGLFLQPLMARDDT
T3 sequence (P12392 whole entry): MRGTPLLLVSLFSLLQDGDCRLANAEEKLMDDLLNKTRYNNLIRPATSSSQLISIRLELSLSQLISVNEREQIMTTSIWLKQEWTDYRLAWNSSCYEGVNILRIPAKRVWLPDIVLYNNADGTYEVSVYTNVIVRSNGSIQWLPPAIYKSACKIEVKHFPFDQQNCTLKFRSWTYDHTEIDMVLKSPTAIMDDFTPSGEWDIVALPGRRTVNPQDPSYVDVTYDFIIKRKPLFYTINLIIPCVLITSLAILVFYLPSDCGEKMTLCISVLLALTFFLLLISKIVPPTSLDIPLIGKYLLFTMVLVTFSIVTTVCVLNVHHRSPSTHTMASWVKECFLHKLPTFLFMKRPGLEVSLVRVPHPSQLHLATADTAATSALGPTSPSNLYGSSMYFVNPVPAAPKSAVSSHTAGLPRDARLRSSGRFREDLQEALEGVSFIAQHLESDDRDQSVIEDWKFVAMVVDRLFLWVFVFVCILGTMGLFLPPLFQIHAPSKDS
Summary of the method: (§4)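 Incubation was 4 h at room temperature, followed by rapid filtration, washing and liquid scintillation counting. Nonspecific binding was defined with 300 μM nicotine. Values are the mean ± SEM of four measurements.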

Mus musculus [8] = assay: Toxicity in Swiss-Webster mouse assessed as piloerection at 40 ug/kg, iv; type: organism-based; conditions: in vivo, 0.04 mg/kg; summary of the method: as §3
[9] = target: T4, Neuronal acetylcholine receptor; alpha4/beta2 (Rattus norvegicus, UniProt P09483+P12390); assay: Displacement of [3H]epibatidine from alpha4beta2 nAChR (unknown origin) expressed in HEK cell membranes after 4 hrs by liquid scintillation counting method; summary of the method: as §4
T4 sequence (P09483 whole entry): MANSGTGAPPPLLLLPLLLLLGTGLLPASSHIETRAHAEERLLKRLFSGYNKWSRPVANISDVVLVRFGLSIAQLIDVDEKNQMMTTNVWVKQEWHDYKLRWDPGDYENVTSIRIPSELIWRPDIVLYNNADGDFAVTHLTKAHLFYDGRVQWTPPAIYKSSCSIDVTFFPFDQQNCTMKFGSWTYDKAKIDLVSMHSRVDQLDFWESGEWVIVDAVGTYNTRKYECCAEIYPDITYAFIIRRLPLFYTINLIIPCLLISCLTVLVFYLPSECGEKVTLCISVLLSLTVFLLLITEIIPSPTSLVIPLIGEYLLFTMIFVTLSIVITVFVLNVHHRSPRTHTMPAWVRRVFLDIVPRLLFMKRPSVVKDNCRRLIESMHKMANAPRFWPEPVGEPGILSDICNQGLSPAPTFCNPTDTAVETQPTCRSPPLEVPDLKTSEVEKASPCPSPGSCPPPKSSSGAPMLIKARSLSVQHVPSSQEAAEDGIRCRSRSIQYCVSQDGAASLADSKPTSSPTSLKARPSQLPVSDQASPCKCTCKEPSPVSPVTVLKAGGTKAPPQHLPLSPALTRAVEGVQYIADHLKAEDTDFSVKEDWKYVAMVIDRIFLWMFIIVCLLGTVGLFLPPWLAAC
T4 sequence (P12390 whole entry): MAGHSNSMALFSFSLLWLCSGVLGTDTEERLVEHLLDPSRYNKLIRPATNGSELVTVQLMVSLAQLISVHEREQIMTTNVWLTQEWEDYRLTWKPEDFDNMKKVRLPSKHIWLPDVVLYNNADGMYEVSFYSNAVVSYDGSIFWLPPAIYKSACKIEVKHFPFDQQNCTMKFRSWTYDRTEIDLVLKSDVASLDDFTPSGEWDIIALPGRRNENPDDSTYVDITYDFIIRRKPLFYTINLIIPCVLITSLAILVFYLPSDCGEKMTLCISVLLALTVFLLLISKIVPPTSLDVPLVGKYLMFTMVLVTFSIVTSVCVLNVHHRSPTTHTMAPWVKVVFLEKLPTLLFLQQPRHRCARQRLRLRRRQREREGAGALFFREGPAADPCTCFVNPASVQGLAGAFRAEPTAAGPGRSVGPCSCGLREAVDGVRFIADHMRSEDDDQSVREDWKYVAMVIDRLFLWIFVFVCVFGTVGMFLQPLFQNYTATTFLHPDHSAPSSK

Mus musculus [10] = assay: Toxicity in Swiss-Webster mouse assessed as elevated respiration at 40 ug/kg, iv; type: organism-based; conditions: in vivo, 0.04 mg/kg; summary of the method: as §3
[11] = target: T3, Neuronal acetylcholine receptor; alpha3/beta4; assay: Agonist activity at rat alpha3beta4 nAChR by cell-based rubidium flux assay; summary of the method: as §1
[12] = target: T4, Neuronal acetylcholine receptor; alpha4/beta2; assay: Agonist activity at rat alpha4beta2 expressed in Xenopus oocytes at -60 mV holding potential by electrophysiology method; type: cell-based; summary of the method: as §2
Homo sapiens [13] = species on record: Homo sapiens; assay: Selectivity ratio of Ki for displacement of [3H]epibatidine from alpha3beta4 nAChR (unknown origin) expressed in HEK cell membranes to Ki for displacement of [3H]epibatidine from alpha4beta2 nAChR (unknown origin) expressed in HEK cell membranes
[14] = target: T1, Neuronal acetylcholine receptor; alpha4/beta2; assay: Agonist activity at human alpha4beta2 nAChR by cell-based rubidium flux assay relative to 100 uM nicotine; summary of the method: as §1
Mus musculus [15] = assay: Toxicity in Swiss-Webster mouse assessed as elevated respiration at 50 ug/kg, iv; type: organism-based; conditions: in vivo, 0.05 mg/kg; summary of the method: as §3
Homo sapiens [16] = species on record: Homo sapiens; assay: Selectivity ratio of EC50 for agonist activity at rat alpha3beta4 nAChR (unknown origin) to EC50 for agonist activity at alpha4beta2 nAChR (unknown origin)
Mus musculus [17] = assay: Toxicity in iv dosed Swiss-Webster mouse; type: organism-based; conditions: in vivo; summary of the method: as §3
[18] = target: Neuronal acetylcholine receptor; assay: Displacement of [3H]epibatidine from rat forebrain nAChR after 4 hrs by liquid scintillation counting method; summary of the method: as §4
Mus musculus [19] = assay: Toxicity in Swiss-Webster mouse assessed as elevated respiration at 40 ug/kg, iv measured within 1 min; type: organism-based; conditions: in vivo, 0.04 mg/kg; summary of the method: as §3
Mus musculus [20] = assay: Toxicity in Swiss-Webster mouse assessed as hyperactivity at 50 ug/kg, iv; type: organism-based; conditions: in vivo, 0.05 mg/kg; summary of the method: as §3
[21] = target: T2, Neuronal acetylcholine receptor subunit alpha-7; assay: Displacement of [3H]epibatidine from alpha7 nAChR (unknown origin) expressed in HEK cell membranes after 4 hrs by liquid scintillation counting method; summary of the method: as §4
Mus musculus [22] = assay: Toxicity in Swiss-Webster mouse assessed as piloerection at 50 ug/kg, iv; type: organism-based; conditions: in vivo, 0.05 mg/kg; summary of the method: as §3
[23] = target: T5, Neuronal acetylcholine receptor; alpha4/beta2 (Rattus norvegicus) (UniProt P09483+P12390); assay: Agonist activity at rat alpha4beta2 expressed in Xenopus oocytes at -60 mV holding potential by electrophysiology method relative to acetylcholine; type: cell-based; summary of the method: as §2
Mus musculus [24] = assay: Toxicity in Swiss-Webster mouse assessed as piloerection at 40 ug/kg, iv measured within 1 min; type: organism-based; conditions: in vivo, 0.04 mg/kg; summary of the method: as §3
Mus musculus [25] = assay: Toxicity in Swiss-Webster mouse assessed as death at 50 ug/kg, iv measured within 30 secs; type: organism-based; conditions: in vivo, 0.05 mg/kg, 0.5 min; summary of the method: as §3
[26] = target: T6, Neuronal acetylcholine receptor; alpha3/beta2 (Rattus norvegicus) (UniProt P04757+P12390); assay: Agonist activity at rat alpha3beta2 expressed in Xenopus oocytes at -60 mV holding potential by electrophysiology method relative to acetylcholine; type: cell-based; summary of the method: as §2
[27] = target: T7, 5-hydroxytryptamine receptor 3A (Rattus norvegicus) (UniProt P35563); assay: Agonist activity at rat 5HT3A expressed in Xenopus oocytes at -60 mV holding potential by electrophysiology method relative to metachlorophenylbiguanide; type: cell-based; summary of the method: as §2
T7 sequence (whole entry): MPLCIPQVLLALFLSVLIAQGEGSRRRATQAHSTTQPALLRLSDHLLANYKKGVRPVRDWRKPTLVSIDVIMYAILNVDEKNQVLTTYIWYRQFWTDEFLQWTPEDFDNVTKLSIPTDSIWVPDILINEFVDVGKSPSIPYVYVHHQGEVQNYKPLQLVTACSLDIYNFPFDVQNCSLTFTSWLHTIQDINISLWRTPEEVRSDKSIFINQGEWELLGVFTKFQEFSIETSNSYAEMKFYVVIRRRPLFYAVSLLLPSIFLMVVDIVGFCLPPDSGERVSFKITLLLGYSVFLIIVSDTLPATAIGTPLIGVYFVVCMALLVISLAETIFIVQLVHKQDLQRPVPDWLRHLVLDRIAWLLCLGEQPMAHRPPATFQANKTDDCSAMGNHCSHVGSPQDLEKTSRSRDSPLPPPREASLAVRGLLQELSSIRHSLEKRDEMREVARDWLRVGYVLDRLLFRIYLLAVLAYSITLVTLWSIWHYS

[28] = target: Neuronal acetylcholine receptor; alpha3/beta2 (Rattus norvegicus, UniProt P04757+P12390); assay: Agonist activity at rat alpha3beta2 expressed in Xenopus oocytes at -60 mV holding potential by electrophysiology method; type: cell-based; summary of the method: as §2
Sequence of Neuronal acetylcholine receptor; alpha3/beta2 (P04757 whole entry): as the sequence (P04757 whole entry) above
Sequence of Neuronal acetylcholine receptor; alpha3/beta2 (P12390 whole entry): as the sequence (P12390 whole entry) above

[29] = target: T7, 5-hydroxytryptamine receptor 3A (Rattus norvegicus); assay: Agonist activity at rat 5HT3A expressed in Xenopus oocytes at 100 uM at -60 mV holding potential in presence of tropisetron by electrophysiology method; type: cell-based
Summary of the method: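 Oocytes expressing rat 5-HT3A were held at −60 mV under two-electrode voltage clamp. Tropisetron (30 nM) was pre-applied for 2 min before 100 μM agonist was applied, with n=4.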

[30] = target: T8, 5-hydroxytryptamine receptor 3A (Rattus norvegicus, UniProt P35563); assay: Agonist activity at rat 5HT3A expressed in Xenopus oocytes at -60 mV holding potential by electrophysiology method; type: cell-based; summary of the method: as §2
T8 sequence (P35563 whole entry): T7 sequence (whole entry)

[31] = target: T6, Neuronal acetylcholine receptor; alpha3/beta2 (Rattus norvegicus); assay: Agonist activity at rat alpha3beta2 expressed in Xenopus oocytes at 10 nM at -60 mV holding potential in presence of dihydro-beta-erythroidine by electrophysiology method; type: cell-based
Rattus norvegicus = species on record: Rattus norvegicus; assay: Selectivity ratio of EC50 for rat alpha7 nAChR expressed in Xenopus oocytes to EC50 rat alpha4beta2 expressed in Xenopus oocytes; type: cell-based
[32] = target: T5, Neuronal acetylcholine receptor; alpha4/beta2 (Rattus norvegicus); assay: Agonist activity at rat alpha4beta2 expressed in Xenopus oocytes at 10 nM at -60 mV holding potential in presence of dihydro-beta-erythroidine by electrophysiology method; type: cell-based
[33] = target: Neuronal acetylcholine receptor subunit alpha-7 (Rattus norvegicus) (UniProt Q05941); assay: Agonist activity at rat alpha7 nAChR expressed in Xenopus oocytes at 10 uM at -60 mV holding potential by electrophysiology method in presence of methyllycaconitine; type: cell-based
Mus musculus [34] = assay: Toxicity in Swiss-Webster mouse assessed as elevated respiration at 10 mg/kg, iv; type: organism-based; conditions: in vivo; summary of the method: as §3
Mus musculus [35] = assay: Toxicity in Swiss-Webster mouse assessed as piloerection at 10 mg/kg, iv; type: organism-based; conditions: in vivo; summary of the method: as §3
Mus musculus [36] = assay: Toxicity in Swiss-Webster mouse assessed as hyperactivity at 10 mg/kg, iv; type: organism-based; conditions: in vivo; summary of the method: as §3

T1 sequence (P17787 whole entry): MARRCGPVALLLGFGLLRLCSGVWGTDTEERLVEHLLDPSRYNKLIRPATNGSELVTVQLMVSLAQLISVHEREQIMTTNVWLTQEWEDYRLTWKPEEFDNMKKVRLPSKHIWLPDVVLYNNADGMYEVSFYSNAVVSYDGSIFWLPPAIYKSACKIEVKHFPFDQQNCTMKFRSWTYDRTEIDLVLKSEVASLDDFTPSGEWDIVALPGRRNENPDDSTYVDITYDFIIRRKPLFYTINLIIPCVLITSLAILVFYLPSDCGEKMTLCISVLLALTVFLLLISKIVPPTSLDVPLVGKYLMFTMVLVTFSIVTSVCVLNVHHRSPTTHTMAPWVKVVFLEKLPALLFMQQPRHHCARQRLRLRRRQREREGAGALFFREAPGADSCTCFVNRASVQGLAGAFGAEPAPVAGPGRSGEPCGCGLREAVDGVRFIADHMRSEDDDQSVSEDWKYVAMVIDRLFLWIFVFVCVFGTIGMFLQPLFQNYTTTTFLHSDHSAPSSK
T1 sequence (P43681 whole entry): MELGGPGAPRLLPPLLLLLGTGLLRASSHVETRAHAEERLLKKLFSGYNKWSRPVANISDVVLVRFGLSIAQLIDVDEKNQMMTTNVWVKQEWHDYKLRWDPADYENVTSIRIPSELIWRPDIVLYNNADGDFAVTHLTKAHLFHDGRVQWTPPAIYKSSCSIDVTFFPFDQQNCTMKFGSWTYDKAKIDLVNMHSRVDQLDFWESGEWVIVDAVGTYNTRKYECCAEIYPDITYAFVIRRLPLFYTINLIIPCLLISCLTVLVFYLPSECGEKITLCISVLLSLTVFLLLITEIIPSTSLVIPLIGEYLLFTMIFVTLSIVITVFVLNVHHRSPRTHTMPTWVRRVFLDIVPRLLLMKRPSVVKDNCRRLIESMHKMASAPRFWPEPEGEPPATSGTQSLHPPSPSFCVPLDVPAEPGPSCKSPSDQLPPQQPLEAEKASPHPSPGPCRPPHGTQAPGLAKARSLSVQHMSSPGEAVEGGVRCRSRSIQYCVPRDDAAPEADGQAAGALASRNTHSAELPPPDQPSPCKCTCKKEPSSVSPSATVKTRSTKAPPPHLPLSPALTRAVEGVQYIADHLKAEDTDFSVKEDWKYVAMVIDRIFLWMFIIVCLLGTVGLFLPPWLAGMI

Compound: CN1CCC[C@H]1c1ccccc1
- LD50 (Mus musculus [1]): 300 µg/kg
- EC50 [2]: 2100 nM

Compound: Clc1ccc2c(n1)O[C@]13CC[C@H]1NC[C@H]23
- Imax [3]: 1.1%
- EC50 [4]: 4 µM
- Emax [5]: 91%
- Activity (Mus musculus [6]): Toxic
- Ki [7]: 9.1 nM
- Activity (Mus musculus [8]): Toxic
- Ki [9]: 0.27 nM
- Activity (Mus musculus [10]): Toxic
- EC50 [11]: 570 nM
- EC50 [12]: 1.5 nM
- Ratio Ki (Homo sapiens [13]): 34
- Emax [14]: 45%
- Activity (Mus musculus [15]): Toxic
- Ratio EC50 (Homo sapiens [16]): 2.9
- LD50 (Mus musculus [17]): 72 µg/kg
- Ki [18]: 0.87 nM
- Activity (Mus musculus [19]): Non-Toxic
- Activity (Mus musculus [20]): Toxic
- Ki [21]: 4.4 nM
- Activity (Mus musculus [22]): Toxic
- Imax [23]: 0.37%
- EC50 [2]: 200 nM
- Activity (Mus musculus [24]): Non-Toxic
- Activity (Mus musculus [25]): Toxic

Compound: Clc1ccc2c(n1)OC13CCC1NCC23 (racemic)
- Imax [3]: 1.08%
- Imax [26]: 0.25%
- EC50 [4]: 9.9 µM
- Imax [27]: 0.79%
- Emax [5]: 91%
- EC50 [28]: 19 µM
- Ki [7]: 11 nM
- Activity [29]: inactive
- Ki [9]: 0.35 nM
- EC50 [30]: 29 µM
- EC50 [11]: 750 nM
- EC50 [12]: 3.1 nM
- Activity [31]: inactive
- Ratio Ki (Homo sapiens [13]): 31
- Emax [14]: 42%
- Ratio EC50 (Rattus norvegicus): 3200
- Ratio EC50 (Homo sapiens [16]): 3.7
- LD50 (Mus musculus [17]): 270 µg/kg
- Ki [18]: 1.1 nM
- Ki [21]: 5.4 nM
- Activity [32]: inactive
- Imax [23]: 0.32%
- EC50 [2]: 200 nM
- Activity [33]: inactive

Compound: Clc1ccc(C2CC3CCC2N3)cn1 (racemic) [EPIBATIDINE]
- Emax [5]: 114%
- Emax [14]: 135%
- LD50 (Mus musculus [17]): 1.5 µg/kg

Compound: O=c1cccc2n1C[C@@H]1CNC[C@H]2C1 [CYTISINICLINE]
- LD50 (Mus musculus [1]): 1730 µg/kg

Compound: Clc1ccc2c(n1)O[C@@]13CC[C@@H]1NC[C@@H]23 [PHANTASMIDINE]
- Imax [3]: 1.02%
- EC50 [4]: 21 µM
- Activity (Mus musculus [34]): Toxic
- Activity (Mus musculus [35]): Toxic
- Emax [5]: 53%
- Ki [7]: 390 nM
- Ki [9]: 12 nM
- EC50 [11]: 27000 nM
- EC50 [12]: 45 nM
- Ratio Ki (Homo sapiens [13]): 33
- Emax [14]: 110%
- Ratio EC50 (Homo sapiens [16]): 0.49
- LD50 (Mus musculus [17]): > 10000 µg/kg
- Ki [18]: 29 nM
- Ki [21]: 130 nM
- Imax [23]: 0.43%
- EC50 [2]: 56000 nM
- Activity (Mus musculus [36]): Toxic
